Legend:
Format in all cases: cell-based
[1] = biological target: T1, Transient receptor potential cation channel subfamily V member 1 (Homo sapiens, UniProt Q8NER1); assay: Antagonist activity at human TRPV1 expressed in CHO cells assessed as inhibition of capsaicin-induced 45Ca2+ uptake preincubated for 15 mins prior to capsaicin challenge measured after 5 mins by liquid scintillation counting analysis
How it was run: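 Human TRPV1 heterologously expressed in CHO cells; cells pre-incubated with antagonist for 15 min, then challenged with capsaicin (30 nM) and 45Ca2+ uptake measured. Dose-dependent inhibition was used to derive Ki(ant), correcting for capsaicin–antagonist competition. Values are mean ± SEM of at least three experiments.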

[2] = biological target: T1, Transient receptor potential cation channel subfamily V member 1; assay: Antagonist activity at human TRPV1 expressed in CHO cells assessed as inhibition of capsaicin-induced 45Ca2+ uptake preincubated for 30 mins prior to capsaicin challenge measured after 5 mins by liquid scintillation counting analysis
How it was run: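 CHO cells heterologously expressing human TRPV1 were given a 30 min pre-incubation with antagonist before challenge with capsaicin (30 nM). Capsaicin-stimulated 45Ca2+ uptake was read out, and Ki(ant) was derived from dose-dependent inhibition, allowing for competition with capsaicin. Values are mean ± SEM, with n ≥ 3 experiments.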

[3] = biological target: T1, Transient receptor potential cation channel subfamily V member 1; assay: Agonist activity at human TRPV1 expressed in CHO cells assessed as 45Ca2+ uptake incubated for 5 mins by liquid scintillation counting analysis
How it was run: (§1)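 Human TRPV1 heterologously expressed in CHO cells; 45Ca2+ uptake measured. Maximal response defined with saturating capsaicin (1 μM). Mean ± SEM of at least three experiments. Where shown, % agonism refers to test concentrations of 3–30 μM.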

[4] = biological target: T1, Transient receptor potential cation channel subfamily V member 1; assay: Displacement of [3H]-resiniferatoxin from human TRPV1 expressed in CHO cells incubated for 60 mins by scintillation counting analysis
How it was run: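 Competition binding against [3H]-resiniferatoxin using human TRPV1 heterologously expressed in CHO cells; Ki reported. Mean ± SEM of at least three experiments.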

[5] = biological target: T1, Transient receptor potential cation channel subfamily V member 1; assay: Antagonist activity at human TRPV1 expressed in CHO cells assessed as inhibition of capsaicin-induced 45Ca2+ uptake incubated for 5 mins by liquid scintillation counting analysis
[6] = biological target: T1, Transient receptor potential cation channel subfamily V member 1; assay: Antagonist activity at human TRPV1 expressed in CHO cells assessed as inhibition of capsaicin-induced 45Ca2+ uptake at 3 to 30 uM incubated for 5 mins by liquid scintillation counting analysis
[7] = biological target: T1, Transient receptor potential cation channel subfamily V member 1; assay: Agonist activity at human TRPV1 expressed in CHO cells assessed as 45Ca2+ uptake at 3 to 30 uM incubated for 5 mins by liquid scintillation counting analysis; how it was run: as §1

T1 sequence (Q8NER1 whole entry): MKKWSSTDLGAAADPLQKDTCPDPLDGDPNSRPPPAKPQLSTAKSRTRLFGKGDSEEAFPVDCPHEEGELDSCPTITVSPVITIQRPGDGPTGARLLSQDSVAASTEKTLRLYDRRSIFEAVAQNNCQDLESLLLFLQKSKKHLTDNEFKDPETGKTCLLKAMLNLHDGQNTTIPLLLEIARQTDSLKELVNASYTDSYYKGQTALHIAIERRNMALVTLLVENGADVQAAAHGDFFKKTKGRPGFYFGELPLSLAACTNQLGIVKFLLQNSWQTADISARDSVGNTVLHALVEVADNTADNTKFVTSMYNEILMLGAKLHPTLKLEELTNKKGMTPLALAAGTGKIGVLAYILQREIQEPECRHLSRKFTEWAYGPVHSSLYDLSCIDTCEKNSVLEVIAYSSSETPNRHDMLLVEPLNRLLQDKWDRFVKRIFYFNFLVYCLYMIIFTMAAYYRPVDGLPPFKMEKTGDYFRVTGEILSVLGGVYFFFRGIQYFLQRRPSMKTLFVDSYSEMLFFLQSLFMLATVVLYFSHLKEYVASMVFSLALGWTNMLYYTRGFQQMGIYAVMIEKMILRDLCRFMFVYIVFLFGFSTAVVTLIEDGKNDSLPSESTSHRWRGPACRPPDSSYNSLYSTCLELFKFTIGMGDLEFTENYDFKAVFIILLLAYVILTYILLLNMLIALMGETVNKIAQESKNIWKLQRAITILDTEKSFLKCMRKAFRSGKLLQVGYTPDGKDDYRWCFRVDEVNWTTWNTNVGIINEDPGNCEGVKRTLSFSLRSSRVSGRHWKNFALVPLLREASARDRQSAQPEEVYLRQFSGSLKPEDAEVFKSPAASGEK

Structure (SMILES) | Ki [1] [nM] | Ki [2] [nM] | EC50 [3] | Ki [4] [nM] | Ki [5] [nM] | inhibition [6] [%] | Activity [7] [%]
Cc1cccc(N(C(=O)NCc2ccc(C(F)(F)F)nc2N2CCC(C)CC2)c2ccc(NS(C)(=O)=O)c(F)c2)c1 | 2200 | 860 | Not Active | 490 |  |  | 
CC1CCN(c2nc(C(F)(F)F)ccc2CNC(=O)Nc2ccc(CNS(C)(=O)=O)c(F)c2)CC1 |  |  | Not Active | 6.77 | 12.5 |  | 
CC1CCN(c2nc(C(F)(F)F)ccc2CNC(=O)NC(C)c2ccc(NS(C)(=O)=O)c(F)c2)CC1 (stereo unspecified) |  |  | Not Active | 31.6 | 28.1 |  | 
CC1CCN(c2nc(C(F)(F)F)ccc2CNC(=O)NCc2ccc(NS(C)(=O)=O)c(F)c2)CC1 |  |  | Not Active |  |  |  | 
CC1CCN(c2nc(C(F)(F)F)ccc2CCNC(=O)C(C)c2ccc(NS(C)(=O)=O)c(F)c2)CC1 (stereo unspecified) |  |  | Not Active | 54 | 95 |  | 
CC1CCN(c2nc(C(F)(F)F)ccc2CCNC(=O)Nc2ccc(NS(C)(=O)=O)c(F)c2)CC1 |  |  |  | 210 |  | 49 | 29
CC1CCN(c2nc(C(F)(F)F)ccc2CNC(=O)C(C)c2ccc(NS(C)(=O)=O)c(F)c2)CC1 (stereo unspecified) |  |  | Not Active |  |  |  | 
CC1CCN(c2nc(C(F)(F)F)ccc2CNC(=O)NCc2ccc(CNS(C)(=O)=O)c(F)c2)CC1 |  |  | Not Active | 410 | 199 |  | 
CC1CCN(c2nc(C(F)(F)F)ccc2CNC(=O)[C@@H](C)c2ccc(NS(C)(=O)=O)c(F)c2)CC1 |  |  | Not Active |  |  |  | 
CC1CCN(c2nc(C(F)(F)F)ccc2CNC(=O)N(C)c2ccc(NS(C)(=O)=O)c(F)c2)CC1 |  |  | Not Active | 1160 | 59 |  | 
CC1CCN(c2nc(C(F)(F)F)ccc2CNC(=O)C(C)c2ccc(CNS(C)(=O)=O)c(F)c2)CC1 (stereo unspecified) |  |  | Not Active | 230 | 27.6 |  | 
CC1CCN(c2nc(C(F)(F)F)ccc2CNC(=O)Nc2ccc(NS(C)(=O)=O)c(F)c2)CC1 |  |  | Not Active | 83 | 149 |  | 

From ChEMBL document CHEMBL3822433, “Discovery of N-(3-fluoro-4-methylsulfonamidomethylphenyl)urea as a potent TRPV1 antagonistic template” (Bioorg Med Chem Lett, 2016)
